Results on two molecules are retold here after publication PMC3483416 (Archives of biochemistry and biophysics, 2012).

For one experiment, the target named is full-length human BclXL (Homo sapiens, UniProt Q07817). Kind of experiment: ITC: binding of Bid_BH3 peptide to full-length BclXL at varying pH. The following applies: for TΔS / ΔH / ΔG: 25 °C, ± SD, n at least 3; for TΔS: TΔS=ΔH-ΔG; for ΔG: ΔG=RTlnKd. The essentials: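 20-mer BH3 peptide (human Bid residues 81–100, gravimetric concentration) at 0.5–1 mM, titrated in 25 × 10 μl injections into 50 μM full-length human BclXL at 25 °C. Buffers 50 mM acetate pH 4, phosphate pH 6, Tris pH 8 or CAPS pH 10, each with 100 mM NaCl, 1 mM EDTA and 5 mM β-mercaptoethanol. Dilution heats subtracted. Kd and ΔH from a one-site fit; TΔS = ΔH − ΔG. Proton coupling assessed from buffer ionization-enthalpy dependence. ≥3 repeats.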
Sequence of full-length human BclXL (Q07817 whole entry, the tested form may be a part): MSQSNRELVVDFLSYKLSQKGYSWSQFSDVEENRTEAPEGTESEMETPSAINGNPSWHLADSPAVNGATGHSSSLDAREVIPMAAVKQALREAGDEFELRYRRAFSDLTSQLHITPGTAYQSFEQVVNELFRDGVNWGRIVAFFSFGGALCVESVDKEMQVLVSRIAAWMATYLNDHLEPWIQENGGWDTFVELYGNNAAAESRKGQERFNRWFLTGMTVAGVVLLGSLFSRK
For orientation: ITC needs no label: the signal is the heat of the interaction.

Experiment [1] deals with T1, Full-length human BclXL (residues 1-233) (human, UniProt Q07817-1 1-233). Kind of experiment: ITC.
T1 sequence (Q07817 whole entry, the tested form may be a part): as above
Experiment [2] concerns the target T1, Full-length human BclXL (residues 1-233). Kind of experiment: ITC. The source holds these as a separate data set.
The target is the same in experiment [3]. Kind of experiment: ITC. This is another data set of the same source.
The target is the same in experiment [4]. Kind of experiment: ITC. The source holds these as a separate data set.

Broadly, the Kd is the equilibrium constant for the complex coming apart. Lower therefore signals a tighter complex.

Read-outs that look alike come from different tables or passages of the source. No end group written: not given here.

As to DIIRNIARHLAQVGDSMDRS [Bid_BH3 peptide], the TΔS at full-length human BclXL (pH 4, acetate) is -2.15 ± 0.03 kcal/mol; on full-length human BclXL (pH 6, phosphate), -5.48 ± 0.15 kcal/mol; on full-length human BclXL (pH 8, Tris) it was -11.58 ± 0.29 kcal/mol; at full-length human BclXL (pH 10, CAPS), -10.13 ± 0.31 kcal/mol. Also, the ΔH at full-length human BclXL (pH 4, acetate) was -9.09 ± 0.20 kcal/mol; on full-length human BclXL (pH 6, phosphate), -13.66 ± 0.32 kcal/mol; at full-length human BclXL (pH 8, Tris), -18.39 ± 0.53 kcal/mol; at full-length human BclXL (pH 10, CAPS) it was -16.54 ± 0.47 kcal/mol. Further, the ΔG at full-length human BclXL (pH 4, acetate) is -6.94 ± 0.08 kcal/mol; at full-length human BclXL (pH 6, phosphate), -8.17 ± 0.09 kcal/mol; at full-length human BclXL (pH 8, Tris), -6.80 ± 0.04 kcal/mol; on full-length human BclXL (pH 10, CAPS) it was -6.40 ± 0.02 kcal/mol. Moreover, on full-length human BclXL (pH 4-10), the “optimum pH of ligand binding” value was “optimally occurs at pH 6”.

B1: Bid_BH3 peptide (20-mer spanning residues 81-100, the BH3 domain within human Bid) (peptide)
peptide: DIIRNIARHLAQVGDSMDRS
Consider B1, for which the Kd in experiment [1] was determined as 10.4 µM; in experiment [2], 20.5 µM; in experiment [3], 8.3 µM; in experiment [4] it was 1.03 µM. Further, the dH in experiment [1] is -18.4 kcal/mol; in experiment [2], -16.5 kcal/mol; in experiment [3], -9.09 kcal/mol; in experiment [4], -13.7 kcal/mol.
